Screens (PubChem)
IDE cell inh = cellular human IDE inhibition; P14735; HEK cells, FAbetaB cleavage, fluorescence polarization; inhibition, % at 5.59 µM; 0.41% of 320,000 active;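 active = percent inhibition above the average of all tested compounds plus 3 SD, set per screening campaign, cut at about 16% in these data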;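 note: IDE supplied by intact live HEK cells; FP after avidin binding of uncleaved biotin substrate so inhibition keeps polarization high; 0% = DMSO wells and 100% = 60 µM reference IDE inhibitor Ii1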
HDAC3 inhib = blocks human histone deacetylase 3 | O15379 | recombinant HDAC3, fluorogenic peptide/trypsin coupled, fluorescence | inhibition, % at 8.3 µM | 0.15% of 320,000 active | AID 2718; in the data active = inhibition above about 26%, passing the limit was not always enough
Target sequence (O15379 whole entry, looked up): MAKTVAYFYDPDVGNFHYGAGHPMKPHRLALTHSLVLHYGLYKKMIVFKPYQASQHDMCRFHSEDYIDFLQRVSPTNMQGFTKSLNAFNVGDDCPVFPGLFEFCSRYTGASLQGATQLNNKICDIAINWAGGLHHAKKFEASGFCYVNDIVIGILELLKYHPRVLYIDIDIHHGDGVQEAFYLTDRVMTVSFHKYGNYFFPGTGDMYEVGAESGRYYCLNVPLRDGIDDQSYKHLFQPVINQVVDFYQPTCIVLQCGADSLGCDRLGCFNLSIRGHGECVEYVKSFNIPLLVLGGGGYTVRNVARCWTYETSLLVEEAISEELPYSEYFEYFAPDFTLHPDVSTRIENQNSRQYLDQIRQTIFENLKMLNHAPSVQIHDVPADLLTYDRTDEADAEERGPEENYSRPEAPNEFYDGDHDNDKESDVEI
Efflux pump mplx = blocks antifungal efflux pumps in multiplex yeast assay; S. cerevisiae Candida pump triplex, Nile Red efflux; inhibition, % at 10 µM; 0.44% of 330,000 active;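 active = plate passing quality check with inhibition over a set limit, or well fluorescence over plate mean plus 4 SD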;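 note: Nile Red retained in pooled yeast measured as flow cytometry median fluorescence; 0% = buffer negative control and 100% = Enniatin B positive control; higher means more Nile Red kept so more efflux inhibition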
IDE act = boosts human insulin-degrading enzyme activity in HEK cells. P14735. FAbeta-B cleavage, fluorescence polarization; 0% vehicle, 100% cell-free pure enzyme wells. activation, % at 5.96 µM. 0.073% of 340,000 active. AID 493087;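 active = activation above the mean of all tested compounds plus 3 SD, set per screening campaign, cut at about 17% in these data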
Yeast superoxide = lowers age-related superoxide in aged yeast cells; S. cerevisiae aged cells, superoxide DHE fluorescence; hits give low values; superoxide response (% of plate mean), % at 10 µM; 0.18% of 330,000 active;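 active = superoxide response under a set limit, about three screen SD below normal, cut at about 65% in these data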;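 note: yeast aged for seven days with compound at 30 °C before DHE staining; 100% = average MFI of all compound-treated wells on the plate with controls excluded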
Tb MetRS inh = Trypanosoma brucei MetRS inhibition; 0.4% of 360,000 active; inhibition, % at 11.9 µM; purified T. brucei MetRS, ATP depletion, Kinase-Glo luminescence;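 active = inhibition above a per-plate cutoff of the control wells' mean inhibition plus 3 SD, cut at about 5.5% in these data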;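 note: 0% = DMSO wells median and 100% = median of wells with control inhibitor compound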
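Test system: purified T. brucei MetRS enzyme. Also added: ATP, methionine and E. coli bulk tRNA substrates. Compound: 11.9 µM single point. Schedule: 15 min enzyme-compound preincubation, 2 h reaction, 10 min detection, 25 °C. Signal: luciferase luminescence of residual ATP, Kinase-Glo. Evaluation: percent inhibition versus plate control medians. Controls: DMSO wells, low control.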
Cmpd fluor yeast = counter-screen for efflux pump inhibitors: compound fluorescence | shares compounds with Efflux pump mplx | AID 588517 | 4% of 1,700 active | S. cerevisiae AD/pABC3, flow cytometry | fluorescence ratio to DMSO, % at 10 µM;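 active = fluorescence ratio to DMSO above its plate's cutoff, the plate mean ratio plus 5 SD, cut at about 210% in these data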;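 note: unstained yeast with no Nile Red so the signal is compound autofluorescence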
CaMdr1 efflux inh = blocks the Candida albicans Mdr1 efflux pump in yeast. shares compounds with Efflux pump mplx. S. cerevisiae AD/CaMDR1, Nile Red efflux, flow cytometry. AID 588518. 1% of 1,700 active. inhibition, % at 10 µM; in the data active = inhibition above about 26%;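 note: 0% = DMSO vehicle and 100% = reference inhibitor; higher means more Nile Red retained so more efflux inhibition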
CaCdr2 efflux inh = blocks the Candida albicans Cdr2 efflux pump in yeast; shares compounds with Efflux pump mplx; S. cerevisiae AD/CaCDR2, Nile Red retention, flow cytometry; Nile Red retention ratio vs DMSO, % at 10 µM; 4% of 1,700 active; AID 588520; in the data active = Nile Red retention ratio vs DMSO above about 190%;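 note: higher ratio means more blocking of Cdr2 efflux of the dye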
Cdr1 pump inh = Candida Cdr1 efflux pump inhibition | AID 588522 | inhibition, % at 10 µM | shares compounds with Efflux pump mplx | S. cerevisiae AD/CaCDR1, Nile Red efflux, flow cytometry | 1% of 1,700 active;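 active = inhibition above the screen-wide mean plus twice its standard deviation, cut at about 32% in these data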
Starred values were filed as active, the others as inactive; . = no result shown. Shown are actives, neighbours in structure and some others; about 1.4% of the full set was active somewhere.

SMILES	IDE cell inh	HDAC3 inhib	Efflux pump mplx	IDE act	Yeast superoxide	Tb MetRS inh	Cmpd fluor yeast	CaMdr1 efflux inh	CaCdr2 efflux inh	Cdr1 pump inh
Cc1cc(C)c2nc(-n3nc(C)cc3N)cc(C)c2c1	5	-4	2.0*	-3	95	0	90	0	95	0
O=C(C(=O)N1CCC(Cc2ccccc2)CC1)c1ccccc1Br	.	.	.	.	.	0	.	.	.	.
COc1ccc(C)cc1NC(=O)CSc1ccc(-c2sc(C)nc2C)nn1	5	1	0	9	89	0	.	.	.	.
Cc1cc(C(C)(C)C)cc(C)c1S(=O)(=O)N1CCN(C(=O)c2cc([N+](=O)[O-])c[nH]c2=O)CC1	2	7	0	4	103	0	.	.	.	.
Cc1cc(C)n2c(SCC(=O)N(C)C3CCS(=O)(=O)C3)nnc2n1 (stereo unspecified)	9	0	0.6*	1	111	0	110	0	109	0
O=C1CCCN1S(=O)(=O)c1ccc(F)cc1	6	-2	0	-2	95	0	.	.	.	.
CCc1nc2ccc(C(=O)Nc3cccc(OCC(=O)N(C)C)c3)cn2c1N(C)Cc1ccc(OC)cc1	.	.	.	.	.	-1	.	.	.	.
Cc1ccc(OCc2cc(C(=O)NCCn3cccn3)no2)cc1C	3	-5	0	-2	91	0	.	.	.	.
Cn1cc(Br)c(C(=O)NNC(=O)c2ccc(Cl)cc2)n1	-4	4	8.9*	2	100	1	91	0	95	0
COc1ccccc1NC(=O)c1ccc2c(O)c(S(=O)(=O)c3ccccc3)c(=O)[nH]c2c1	-6	-3	0	-3	100	0	.	.	.	.
CC(C)n1cc(/C=N/NC(=O)COc2cccc3cccnc23)c2ccccc21	-1	9	3.1*	7	115	1	111	0	116	0
CCC(=O)NC(C)c1cc(Cl)c2ccccc2c1O (stereo unspecified)	5	-2	0	-1	110	0	.	.	.	.
COc1ccc(-c2sc3cc(OC)ccc3c2-c2ccc(OCCN3CCOCC3)cc2)cc1	.	.	0	-1	81	-1	92	0	96	0
O=C(Cn1c2ccccc2c(=O)c2ccccc21)Nc1ccccc1F	-1	-83	17*	5	88	0	98	0	103	0
O=c1oc2ccccc2c(N2CCCCC2)c1[N+](=O)[O-]	8	8	1.2*	6	81	0	100	0	98	0
O=C(COC(=O)c1cnccn1)Nc1ncc(Cl)cc1Cl	0	-2	0	6	105	0	.	.	.	.
Cc1c(C(=O)NC(Cc2ccccc2)c2nc3ccccc3[nH]2)cccc1[N+](=O)[O-] (stereo unspecified)	5	5	0	1	124	0	.	.	.	.
CCOc1ccc(N2C(=O)S/C(=C\c3cc(OC)c(OC)c(OC)c3)C2=O)cc1	1	-10	0	.	101	0	.	.	.	.
COc1ccc(NC(=O)/C(C#N)=C/c2ccc(OCc3ccccc3F)cc2)cc1	1	-3	6.5*	4	102	0	96	0	100	0
COc1ccc(-c2ccc3c(c2)S(=O)(=O)c2cccc(C(=O)NC4CCCCC4)c2C3=O)cc1OC	1	3	1.1*	2	102	0	85	0	121	0
N/C(=N\OC(=O)Cc1cccc2ccccc12)c1ccccn1	5	-2	1.2*	4	116	0	109	0	109	0
CC1CCc2c(sc3nc(C(C)(C)C)nc(N4CCN(C(=O)CCl)CC4)c23)C1 (stereo unspecified)	1	19	0.6*	0	95	-1	111	0	121	0
C[C@H](CO)N1C[C@H](C)[C@@H](CN(C)Cc2ccncc2)OCCCC[C@H](C)Oc2ccc(NC(=O)CCCN(C)C)cc2C1=O	.	.	.	.	.	-1	.	.	.	.
CCOc1ccc(C(=O)n2cnnc2N)cc1	0	.	0	4	104	0	.	.	.	.
CCC(C)NC(=O)c1ccc(CSc2nc3ccncc3n2Cc2ccc(F)cc2)cc1 (stereo unspecified)	2	-2	0	2	92	0	110	0	92	0
SMILES	IDE cell inh	HDAC3 inhib	Efflux pump mplx	IDE act	Yeast superoxide	Tb MetRS inh	Cmpd fluor yeast	CaMdr1 efflux inh	CaCdr2 efflux inh	Cdr1 pump inh
CCOCCCn1c(=N)c(S(=O)(=O)c2ccc(C)cc2)cc2c(=O)n3cc(C)ccc3nc21	4	-2	1.2*	5	111	0	105	0	123	0
CCCCc1ccc(-c2csc(/C(C#N)=C\c3ccco3)n2)cc1	2	3	0.6*	4	109	-1	112	0	91	0
CCn1c(=N)c(S(=O)(=O)c2ccc(C)cc2)cc2c(=O)n3ccccc3nc21	3	-25	0	.	107	.	.	.	.	.
CCCC(=O)NCCCc1nc2ccccc2[nH]1	2	.	0	3	108	-1	.	.	.	.
CC(C)C(=O)N1CCC1(C)C(=O)Nc1cccc(Oc2ccccc2)c1 (stereo unspecified)	.	.	.	.	.	0	.	.	.	.
CN1CCN(C(=O)/C(=C\c2cccs2)NC(=O)c2ccco2)CC1	-5	4	9.7*	5	67	0	102	0	104	0
COc1ccc(/C(O)=C2/C(=O)C(=O)N(CCN(C)C)C2c2ccccc2)cc1Cl (stereo unspecified)	6	5	0	1	94	0	.	.	.	.
COC(=O)c1sccc1NC(=O)CC1NCCNC1=O (stereo unspecified)	-1	-2	0	4	108	-1	.	.	.	.
O=C(c1ccccc1)C1Oc2ccccc2C2CC(c3cccs3)=NN12 (stereo unspecified)	-3	5	1.5*	-1	94	0	120	0	117	0
Cc1cc(C)cc(-n2ncc3c2CCCC3NC(=O)c2cc(C)[nH]n2)c1 (stereo unspecified)	-4	0	0	3	107	0	106	0	98	0
C#CCNC(=O)C1=C[C@H](c2coc3ccccc3c2=O)C[C@H](OCc2ccc(CO)cc2)O1	0	-5	0	3	92	0	.	.	.	.
CCCCn1c(N)c(N(CC(C)C)C(=O)CN2C(=O)C3CCCCC3C2=O)c(=O)[nH]c1=O (stereo unspecified)	-8	4	0	-2	112	0	.	.	.	.
O=C1N(c2ccccc2)c2ccccc2[C@]12C[C@H](O)CO2	.	.	.	.	.	0	.	.	.	.
CO/N=C/c1ccc(N2CCCC2)c([N+](=O)[O-])c1	0	3	0	1	91	0	.	.	.	.
O=C(/C=C/c1cccs1)N1CCC2(CC1)Oc1ccc(F)cc1C(=O)C21CC(c2ccc(Cl)cc2)=NO1 (stereo unspecified)	6	8	0	-2	90	0	.	.	.	.
O=C(COc1ccccc1)Nc1nnc(COc2ccccc2)s1	.	6	0	5	96	0	74	0	89	0
